Measurements: paper PMC8562524 (Journal for Immunotherapy of Cancer, 2021)

Legend:
[1] = target: human CD137 (Homo sapiens, UniProt Q07011); type: cell-based; conditions: co-culture with 4T1 cells overexpressing mouse Nectin-4, 6 hours
[2] = system: MC38-Nectin-4 tumors; assay: Pharmacodynamics in MC38-Nectin-4 tumors; type: in vivo, mouse; conditions: 144 hours
How it was run: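 C57BL/6J-hCD137 mice bore MC38-Nectin-4 tumors. Tumors were harvested 24, 48, 96 and 144 h after test compound 5 mg/kg at 0 and 24 h. Controls were harvested at 144 h: vehicle, a non-CD137-binding analogue (same schedule), or anti-CD137 agonist antibody 2 mg/kg every 3 days. Tumors were assessed by IHC (mouse CD8) and NanoString mRNA profiling.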

Chain of human CD137 (Q07011 24-255): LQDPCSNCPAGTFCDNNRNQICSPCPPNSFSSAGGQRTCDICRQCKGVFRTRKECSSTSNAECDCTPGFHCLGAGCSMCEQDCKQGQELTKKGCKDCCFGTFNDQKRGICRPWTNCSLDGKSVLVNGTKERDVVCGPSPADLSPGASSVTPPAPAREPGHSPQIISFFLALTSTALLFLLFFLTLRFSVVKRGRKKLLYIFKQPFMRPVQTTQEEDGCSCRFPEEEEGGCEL

Substance: anti-CD137 antibody agonist: anti-human 4-1BB therapeutic antibody, urelumab, Creative Biolabs Cat. No. TAB-179
- CD137 agonism (reporter activity) [1]: induced CD137 agonism in a Nectin-4-independent manner
- reprogramming of the tumor immune microenvironment (mRNA profiling) [2]: to lesser extent
- T cell infiltrates in tumor (CD8 IHC) ([2]; BT7480 or NB-BCY 5 mg/kg at 0 and 24 hours, anti-CD137 antibody agonist 2 mg/kg): increased
